One assay addresses HLA-A*3001 (Homo sapiens, UniProt P04439, D140H/D185E/E176W/F33S/G80R/H175R/K168Q/R138E/R41S). Put plainly: Competitive peptide-binding assay, purified HLA-A*3001. The gist of the method: (§1)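 HLA class I purified from EBV-transformed homozygous or single-allele-transfected 721.221/C1R lysates on W6/32 beads (some HLA-A pre-depleted of B/C on B1.23.2). 0.1–1 nM radiolabeled high-affinity probe, 1 µM to 1 nM MHC, protease inhibitors, 1 µM β2m; 2 days, room temp. Complexes captured on W6/32 plates, cpm counted. Competitor at six concentrations over 100,000-fold range, ≥3 experiments; IC50 = 50% probe inhibition.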

The target in a further assay is HLA-A*3101 (Homo sapiens, UniProt P04439, A270S/D185E/E176V/E277Q/F33T/G231S/G80R/H175R/I121M/I218V/I322F/K168Q/L300P/L318F/M331R/P217A/Q94H/R138Q/T323A/T345S/T97I/V358M). The experiment in a line: Competitive peptide-binding assay, purified HLA-A*3101.
The target in the next assay is HLA-A*3301 (Homo sapiens, UniProt P04439, A270S/D185E/E176V/E277Q/E87N/F33T/G231S/H175R/I121M/I218V/I322F/K168Q/K210R/L300P/L318F/M331R/P217A/Q86R/Q94H/R138Q/T323A/T345S/T97I/V358M/Y195H). Put plainly: Competitive peptide-binding assay, purified HLA-A*3301. A digest of the protocol: as §1
Another assay addresses HLA-A*1101 (Homo sapiens, UniProt P04439, A114D/D185E/E176A/F33Y/L180Q/S129P/T187R). Put plainly: Competitive peptide-binding assay, purified HLA-A*1101.
The target in the next assay is HLA-A*6801 (Homo sapiens, UniProt P04439, A269V/D185E/E176V/E277Q/E87N/F33Y/G231S/I121M/I166T/I218V/L180W/L300P/L318F/N151K/P208A/P217A/Q86R/R169H/T345S). The experiment in a line: Competitive peptide-binding assay, purified HLA-A*6801. A digest of the protocol:
as §1

A further assay addresses HLA-A*0301 (Homo sapiens, UniProt P04439). Put plainly: Competitive peptide-binding assay, purified HLA-A*0301. The gist of the method:
as §1

Another assay deals with HLA-A*6601 (Homo sapiens, UniProt P04439, A114D/A173T/A270S/D185E/E277Q/E87N/F33Y/G231S/I121R/I218V/K168Q/L180W/L300P/L318F/P208A/P217A/Q86R/R138Q/S129P/T187R/T323A/T345S/V358M). Put plainly: Competitive peptide-binding assay, purified HLA-A*6601. The gist of the method:
as §1

In assay [1] the test system is T cells of recent-onset HLA-A*0201-positive patients. The note with it: recent-onset HLA-A*0201-positive type 1 diabetes patients; cited from earlier work.
Another assay addresses HLA-B*0702 (Homo sapiens, UniProt P01889). Put plainly: Competitive peptide-binding assay, purified HLA-B*0702. A digest of the protocol:
as §1

A further assay concerns the target HLA-B*4201 (Homo sapiens, UniProt P01889, D138N/E176V/E187T/K202T/R180D). The experiment in a line: Competitive peptide-binding assay, purified HLA-B*4201. The gist of the method: as §1
The next assay concerns the target HLA-B*5301 (Homo sapiens, UniProt P01889, A329T/A93T/A95T/C349S/D201E/D98Y/E176V/E187L/E204Q/E69T/G107R/I218V/K202T/L105A/L119I/N104I/Q94N/R106L/R155S/R180L/S101N/S121R/S35A/S48A/T118I/V127L/V306I/V36M/Y140S/Y91F). The experiment in a line: Competitive peptide-binding assay, purified HLA-B*5301. The gist of the method:
as §1

The target of the next assay is HLA-B*3503 (Homo sapiens, UniProt P01889, A329T/A93T/A95T/C349S/D201E/D98Y/E176V/E187L/E204Q/E69T/I218V/K202T/L119I/Q94N/R155S/R180L/S121R/S35A/S48A/T118I/V127L/V306I/V36M/Y140F/Y91F). Put plainly: Competitive peptide-binding assay, purified HLA-B*3503. The gist of the method:
as §1

The target in another assay is HLA-B*3501 (Homo sapiens, UniProt P01889, A329T/A93T/A95T/C349S/D201E/D98Y/E176V/E187L/E204Q/E69T/I218V/K202T/L119I/Q94N/R155S/R180L/S121R/S35A/S48A/T118I/V127L/V306I/V36M/Y140S/Y91F). Put plainly: Competitive peptide-binding assay, purified HLA-B*3501. A digest of the protocol: as §1
For the next assay, the target named is HLA-B*5101 (Homo sapiens, UniProt P01889, A329T/A93T/A95T/C349S/D138N/D201E/D98Y/E187L/E204Q/E69T/G107R/I218V/K202T/L105A/L119W/N104I/Q94N/R106L/R155S/R180L/S101N/S121T/S35A/S48A/V306I/V36M/Y195H/Y91F). Put plainly: Competitive peptide-binding assay, purified HLA-B*5101. The gist of the method:
as §1

Another assay concerns the target HLA-B*5401 (Homo sapiens, UniProt P01889, A329T/C349S/D138N/D201E/E176V/E187T/E204Q/E69G/I76V/K202T/L119W/R155S/R180L/S121T/S35A/S48A/V127L/V306I/V36M/Y140L). The experiment in a line: Competitive peptide-binding assay, purified HLA-B*5401. A digest of the protocol:
as §1

Peptide text beside a SMILES is read from it. Some results are limits rather than exact numbers.

One may read the IC50 as the point on the concentration scale where inhibition reaches its midpoint. The low end stands for inhibition by little substance, the high end for a need for much substance.

Consider `CC(C)C[C@H](NC(=O)[C@H](C)NC(=O)[C@H](CC(C)C)NC(=O)[C@@H](N)[C@@H](C)O)C(=O)N[C@@H](CCC(=O)O)C(=O)N[C@H](C(=O)N[C@@H](C)C(=O)N[C@@H](CCCNC(=N)N)C(=O)N[C@@H](CCC(N)=O)C(=O)N[C@@H](CCCCN)C(=O)O)C(C)C` [Mouse Ins1 C21-30] (H-TLALEVARQK-OH), for which the IC50 was determined as 23.3 µM on HLA-A*3001; 13 µM at HLA-A*3101; 25.5 µM on HLA-A*3301; 3.33 µM on HLA-A*1101; 13.4 µM at HLA-A*6801; 0.605 µM on HLA-A*0301. For the same molecule, at HLA-A*6601, the IC50 is over 50 µM.

As for “IGRP 265–273: HLA-A2-binding IGRP epitope recognised in patients (VLFGLGFAI; UniProt Q9NQR9 265-273, looked up, fragment)”, in assay [1], the “Patients showing T cell responses to the peptide (fraction in words)” value was “one quarter”.

For `CC(C)C[C@H](NC(=O)[C@H](C)NC(=O)[C@H](CC(C)C)NC(=O)[C@@H](N)[C@@H](C)O)C(=O)N[C@@H](CCC(=O)O)C(=O)N[C@H](C(=O)N[C@@H](C)C(=O)N[C@@H](CCC(N)=O)C(=O)N[C@@H](CCC(N)=O)C(=O)N[C@@H](CCCCN)C(=O)O)C(C)C` [Mouse Ins2 C23-32] (H-TLALEVAQQK-OH), the IC50 at HLA-A*3001 is over 50 µM; at HLA-A*3101, over 50 µM; on HLA-A*3301, over 50 µM; at HLA-A*1101, 0.833 µM; on HLA-A*6801, 7.49 µM; on HLA-A*0301 it was 0.856 µM. Further, the IC50 at HLA-A*6601 was over 50 µM.

On to `CC(C)C[C@H](NC(=O)[C@H](C)NC(=O)[C@@H](N)CC(C)C)C(=O)N[C@@H](CCC(=O)O)C(=O)NCC(=O)N[C@@H](CO)C(=O)N[C@@H](CC(C)C)C(=O)N[C@@H](CCC(N)=O)C(=O)N[C@@H](CCCCN)C(=O)N[C@@H](CCCNC(=N)N)C(=O)O` [Human Ins C24-33] (H-LALEGSLQKR-OH), for which the IC50 is over 50 µM at HLA-A*3001; 38.4 µM at HLA-A*3101; 3.27 µM at HLA-A*3301; 34.5 µM at HLA-A*1101; 0.066 µM at HLA-A*6801; 17.5 µM at HLA-A*0301. The same molecule returned an IC50 on HLA-A*6601 of 0.515 µM.

For `CC(C)C[C@H](NC(=O)[C@H](C)NC(=O)[C@H](CC(C)C)NC(=O)[C@@H]1CCCN1C(=O)[C@H](CCC(N)=O)NC(=O)[C@H](CC(C)C)NC(=O)[C@H](CO)NC(=O)CNC(=O)[C@H](C)NC(=O)CNC(=O)[C@@H]1CCCN1C(=O)CN)C(=O)O` [Human Ins C15-26] (H-GPGAGSLQPLAL-OH), the IC50 at HLA-B*0702 was 0.462 µM; on HLA-B*4201 it was 6.07 µM; at HLA-B*5301, 15.5 µM; on HLA-B*3503, over 50 µM; on HLA-B*3501, over 50 µM; on HLA-B*5101, over 50 µM. On HLA-B*5401, the IC50 was over 50 µM.

As for `CC[C@H](C)[C@H](NC(=O)[C@H](C)N)C(=O)N[C@@H](CC(N)=O)C(=O)N[C@@H](CO)C(=O)N[C@@H](CCC(=O)O)C(=O)N[C@@H](CCSC)C(=O)N[C@@H](Cc1ccccc1)C(=O)N[C@@H](CC(C)C)C(=O)N[C@@H](CCCNC(=N)N)C(=O)O` [Mouse IGRP 272–280] (H-AINSEMFLR-OH), the IC50 turned out to be 49.8 µM at HLA-A*3001; 0.067 µM at HLA-A*3101; 1.08 µM on HLA-A*3301; 0.209 µM at HLA-A*1101; 0.109 µM at HLA-A*6801; 0.428 µM at HLA-A*0301. The molecule also registered a half-maximal inhibitory concentration (IC50) at HLA-A*6601 of 4.55 µM.

Turning to `CC(C)C[C@H](NC(=O)[C@H](C)NC(=O)[C@@H](N)CC(C)C)C(=O)N[C@@H](CCC(=O)O)C(=O)N[C@H](C(=O)N[C@@H](C)C(=O)N[C@@H](CCCNC(=N)N)C(=O)N[C@@H](CCC(N)=O)C(=O)N[C@@H](CCCCN)C(=O)N[C@@H](CCCNC(=N)N)C(=O)O)C(C)C` [Mouse Ins1 C22-31] (H-LALEVARQKR-OH), the IC50 on HLA-A*3001 was 43 µM; at HLA-A*3101 it was 10.8 µM; at HLA-A*3301, 9.14 µM; at HLA-A*1101 it was over 50 µM; at HLA-A*6801 it was 12.6 µM; at HLA-A*0301 it was 43.6 µM. In addition, the IC50 at HLA-A*6601 was 13 µM.

Regarding `CC(C)C[C@H](NC(=O)[C@H](C)NC(=O)[C@H](CC(C)C)NC(=O)[C@@H](NC(=O)[C@H](CCC(N)=O)NC(=O)[C@H](CC(C)C)NC(=O)[C@H](CC(=O)O)NC(=O)CNC(=O)[C@@H]1CCCN1C(=O)[C@@H](N)CO)[C@@H](C)O)C(=O)O` [Mouse Ins1 C15-24] (H-SPGDLQTLAL-OH), the IC50 at HLA-B*0702 was 0.0044 µM; at HLA-B*4201, 0.035 µM; on HLA-B*5301, 11 µM; on HLA-B*3503 it was 16.1 µM; at HLA-B*3501, over 50 µM; at HLA-B*5101, over 50 µM. At HLA-B*5401, this molecule came in with an IC50 of over 50 µM.

For the molecule `CC[C@H](C)[C@H](NC(=O)[C@H](C)N)C(=O)N[C@@H](CC(N)=O)C(=O)N[C@@H](CO)C(=O)N[C@@H](CCC(=O)O)C(=O)N[C@@H](CCSC)C(=O)N[C@@H](Cc1ccccc1)C(=O)N[C@@H](CC(C)C)C(=O)N[C@@H](CC(C)C)C(=O)O` [Human IGRP 272–280] (H-AINSEMFLL-OH), the IC50 amounted to 6.78 µM at HLA-A*3001; 1.07 µM on HLA-A*3101; 12.8 µM on HLA-A*3301; 2.82 µM at HLA-A*1101; 14.2 µM at HLA-A*6801; 1.26 µM at HLA-A*0301. Besides, at HLA-A*6601, the concentration for half-maximal inhibition (IC50) turned out to be 36.7 µM.

As to `CC(C)C[C@H](NC(=O)[C@H](C)NC(=O)[C@H](CC(C)C)NC(=O)[C@@H]1CCCN1)C(=O)N[C@@H](CCC(=O)O)C(=O)NCC(=O)N[C@@H](CO)C(=O)N[C@@H](CC(C)C)C(=O)N[C@@H](CCC(N)=O)C(=O)N[C@@H](CCCCN)C(=O)O` [Human Ins C23-32] (H-PLALEGSLQK-OH), the half-inhibitory concentration (IC50) was over 50 µM on HLA-A*3001; 39.4 µM on HLA-A*3101; over 50 µM at HLA-A*3301; 37.1 µM on HLA-A*1101; 41.5 µM on HLA-A*6801; 20.9 µM at HLA-A*0301. The same molecule yielded an IC50 on HLA-A*6601 of 48.5 µM.

These data come from publication PMC3358524 (Journal of Immunology (Baltimore, Md. : 1950), 2012).
